ChEMBL document CHEMBL1139068, “Amino acid-based enantiomerically pure 3-substituted 1,4-benzodiazepin-2-ones: a new class of anti-ischemic agents” (2007)

Tests used:
[1] = Antiischemic activity in forebrain neurons assessed as necrotic neuronal population at 100 uM after 20 mins; format: functional, Homo sapiens, Neuron
In short: (§1)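 Isolated forebrain neurons at 1×10^6 cells/100 µl pretreated with compound (100 µM) 20 min at 37 °C, then exposed to equal volume of H2O2 (300 µM) 1 h at 37 °C; untreated cells held 1 h 20 min. Cells washed twice in cold PBS, stained FITC-Annexin V/propidium iodide 15 min at room temperature in dark. 10,000 cells read by flow cytometry (ex 488 nm; em 530, 670 nm); quadrant percentages.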

[2] = Antiischemic activity in forebrain neurons assessed as viable cells at 100 uM after 20 mins; format: functional; details: Homo sapiens, Neuron, read-out: Activity; in short: as §1
[3] = Antiischemic activity in forebrain neurons assessed as necrotic and delayed apoptotic neuronal population at 100 uM after 20 mins; format: functional, Homo sapiens, Neuron; in short: as §1
[4] = Antiischemic activity in forebrain neurons assessed as apoptotic neuronal population at 100 uM after 20 mins; format: functional, Homo sapiens, Neuron; in short: as §1

Row | Structure (SMILES) | Activity [1] | viability at 100 µM [2] | Activity [3] | Activity [4]
1 | C[C@@H]1NCc2ccccc2NC1=O | 5.35% | 60.4% | 4.8% | 29.47%
2 | COC(=O)C[C@@H]1NCc2ccccc2NC1=O | 4.73% | 65.2% | 4.28% | 25.75%
3 | O=C1Nc2ccccc2CN[C@H]1Cc1ccc(OCc2ccccc2)cc1 | 4.99% | 66.5% | 4.83% | 23.63%
4 | CSCC[C@@H]1NCc2ccccc2NC1=O | 4.73% | 82.7% | 3.5% | 9.08%
5 | O=C1Nc2ccccc2CN[C@H]1Cc1ccccc1 | 2.07% | 70.1% | 1.21% | 25.58%
6 | O=C1Nc2ccccc2CN[C@@H]1Cc1c[nH]c2ccccc12 | 0.5% | 75% | 3.47% | 21.06%
7 | CSCC[C@H]1NCc2ccccc2NC1=O | 0.52% | 77.8% | 3.98% | 16.96%
8 | O=C1Nc2ccccc2CN2C[C@@H](O)C[C@@H]12 | 5.68% | 87.5% | 3.08% | 3.79%
9 | O=C1Nc2ccccc2CN2CCC[C@@H]12 | 5.51% | 66.2% | 5.04% | 23.27%
10 | C[C@H]1NCc2ccccc2NC1=O | 0.98% | 69% | 3.2% | 26.85%
11 | O=C1Nc2ccccc2CN[C@H]1Cc1c[nH]c2ccccc12 | 4.33% | 61.3% | 3.55% | 30.86%
12 | O=C1Nc2ccccc2CN2C(=O)CC[C@@H]12 | 5.56% | 66.1% | 3.75% | 24.62%
13 | O=C1Nc2ccccc2CN[C@@H]1Cc1ccccc1 | 0.68% | 79% | 0.68% | 17.26%
14 | O=C1Nc2ccccc2CN2CCC[C@H]12 | 0.64% | 84.5% | 3.1% | 11.72%
15 | O=C1Nc2ccccc2CN[C@H]1CSCc1ccccc1 | 5.05% | 64.4% | 4.58% | 26.01%
16 | NC(=O)CC[C@@H]1NCc2ccccc2NC1=O | 4.75% | 67.2% | 3.12% | 24.93%
